Reference: ChEMBL document CHEMBL1165899, “Synthesis and antitumor evaluation of novel cyclic arylsulfonylureas: ADME-T and pharmacophore prediction” (2010)

Assays:
Assay type in all cases: functional
SK-MEL-28 = test: Growth inhibition of human SK-MEL-28 cells at 10 uM after 48 hrs by sulforhodamine B assay relative to control; conditions: SK-MEL-28, 48 h, read-out: GI
LOX IMVI = test: Growth inhibition of human LOXIMVI cells at 10 uM after 48 hrs by sulforhodamine B assay relative to control; conditions: read-out: GI
UO-31 = test: Growth inhibition of human UO31 cells at 10 uM after 48 hrs by sulforhodamine B assay relative to control; conditions: UO-31, 48 h, read-out: GI
Outline: (§1)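 NCI 60-cell-line single-dose screen at 10 µM. Cells were plated at 5000–40,000 cells/well according to doubling time, in medium with 2 mM L-glutamine, and held 24 h at 37 °C, 5% CO₂, 100% humidity before drug. Time-zero plates were TCA-fixed. Exposure was 48 h, then TCA fixation and sulforhodamine B staining for 10 min, acetic acid washes, 10 mM trizma solubilization and A515. % inhibition = 100 − % activity, where 100% is the DMSO-solvent control.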

TK-10 = test: Growth inhibition of human TK10 cells at 10 uM after 48 hrs by sulforhodamine B assay relative to control; conditions: TK-10, 48 h, read-out: GI; outline: as §1
SN12C = test: Growth inhibition of human SN12C cells at 10 uM after 48 hrs by sulforhodamine B assay relative to control; conditions: read-out: GI
RXF 393 = test: Growth inhibition of human RXF393 cells at 10 uM after 48 hrs by sulforhodamine B assay relative to control; conditions: RXF 393, 48 h, read-out: GI
CAKI-1 = test: Growth inhibition of human Caki1 cells at 10 uM after 48 hrs by sulforhodamine B assay relative to control; conditions: CAKI-1, 48 h, read-out: GI
786-0 = test: Growth inhibition of human 786-0 cells at 10 uM after 48 hrs by sulforhodamine B assay relative to control; conditions: 786-0, 48 h, read-out: GI
[1] = Growth inhibition of human […] cells at 10 uM after 48 hrs by sulforhodamine B assay relative to control; conditions: read-out: GI
HL-60(TB) = test: Growth inhibition of human HL-60(TB) cells at 10 uM after 48 hrs by sulforhodamine B assay relative to control; conditions: HL-60, 48 h, read-out: GI
Outline: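 Part of a 60-cell-line panel screen at a single concentration. Cells were plated at 5000–40,000 cells/well according to doubling time and pre-incubated 24 h at 37 °C, 5% CO₂, with time-zero plates fixed. Drug exposure ran 48 h. Plates were stained with SRB, rinsed with 1% acetic acid, dye dissolved in 10 mM trizma base, read at 515 nm. % inhibition = 100 − % activity versus DMSO-only wells; 100–200% denotes lethality.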

CCRF-CEM = test: Growth inhibition of human CCRF-CEM cells at 10 uM after 48 hrs by sulforhodamine B assay relative to control; conditions: read-out: GI
PC-3 = test: Growth inhibition of human PC3 cells at 10 uM after 48 hrs by sulforhodamine B assay relative to control; conditions: PC-3, 48 h, read-out: GI
IGROV-1 = test: Growth inhibition of human IGROV1 cells at 10 uM after 48 hrs by sulforhodamine B assay relative to control; conditions: IGROV-1, 48 h, read-out: GI
MDA-MB-435 = test: Growth inhibition of human MDA-MB-435 cells at 10 uM after 48 hrs by sulforhodamine B assay relative to control; conditions: MDA-MB-435, 48 h, read-out: GI
SW-620 = test: Growth inhibition of human SW620 cells at 10 uM after 48 hrs by sulforhodamine B assay relative to control; conditions: SW-620, 48 h, read-out: GI; outline: as §1
HT-29 = test: Growth inhibition of human HT-29 cells at 10 uM after 48 hrs by sulforhodamine B assay relative to control; conditions: HT-29, 48 h, read-out: GI
HCC 2998 = test: Growth inhibition of human HCC2998 cells at 10 uM after 48 hrs by sulforhodamine B assay relative to control; conditions: HCC 2998, 48 h, read-out: GI
NCI-H522 = test: Growth inhibition of human NCI-H522 cells at 10 uM after 48 hrs by sulforhodamine B assay relative to control; conditions: NCI-H522, 48 h, read-out: GI
NCI-H23 = test: Growth inhibition of human NCI-H23 cells at 10 uM after 48 hrs by sulforhodamine B assay relative to control; conditions: NCI-H23, 48 h, read-out: GI
SF-295 = test: Growth inhibition of human SF295 cells at 10 uM after 48 hrs by sulforhodamine B assay relative to control; conditions: SF-295, 48 h, read-out: GI
SF-539 = test: Growth inhibition of human SF539 cells at 10 uM after 48 hrs by sulforhodamine B assay relative to control; conditions: SF-539, 48 h, read-out: GI
SNB-75 = test: Growth inhibition of human SNB75 cells at 10 uM after 48 hrs by sulforhodamine B assay relative to control; conditions: SNB-75, 48 h, read-out: GI
UACC-257 = test: Growth inhibition of human UACC257 cells at 10 uM after 48 hrs by sulforhodamine B assay relative to control; conditions: UACC-257, 48 h, read-out: GI; outline: as §1

CN(C)c1ccc(/C=C2\NC(=O)N(S(=O)(=O)c3ccc(Cl)cc3)C2=O)cc1
inhibition of growth at 10 µM (SK-MEL-28): -4.69% | inhibition of growth at 10 µM (LOX IMVI): 6.44% | inhibition of growth at 10 µM (UO-31): 5.5% | inhibition of growth at 10 µM (TK-10): -33.4% | inhibition of growth at 10 µM (SN12C): 0.04% | inhibition of growth at 10 µM (RXF 393): 95.7% | inhibition of growth at 10 µM (CAKI-1): -5.71% | inhibition of growth at 10 µM (786-0): -0.44% | inhibition of growth at 10 µM [1]: -6.72% | inhibition of growth at 10 µM (HL-60(TB)): 4.85% | inhibition of growth at 10 µM (CCRF-CEM): 2.95% | inhibition of growth at 10 µM (PC-3): -6.65% | inhibition of growth at 10 µM (IGROV-1): 97.9% | inhibition of growth at 10 µM (MDA-MB-435): -4.89% | inhibition of growth at 10 µM (SW-620): -1.96% | inhibition of growth at 10 µM (HT-29): -2.64% | inhibition of growth at 10 µM (HCC 2998): -54% | inhibition of growth at 10 µM (NCI-H522): 9.78% | inhibition of growth at 10 µM (NCI-H23): -1.8% | inhibition of growth at 10 µM (SF-295): -8.92% | inhibition of growth at 10 µM (SF-539): -0.9% | inhibition of growth at 10 µM (SNB-75): -5.55% | inhibition of growth at 10 µM (UACC-257): -1.01%
